Measurements: ChEMBL document CHEMBL3603837, “Indole Glucocorticoid Receptor Antagonists Active in a Model of Dyslipidemia Act via a Unique Association with an Agonist Binding Site” (J Med Chem, 2015)
Calls of active or inactive are those of the source. The rule behind the calls is not given here.

What was measured:
[1] = target: T1, Estrogen receptor (Homo sapiens) (UniProt P03372); assay: Binding affinity to human estrogen receptor expressed in HEK293 cells by scintillation counting based radioligand competition binding assay; format: cell-based
T1 sequence (whole entry): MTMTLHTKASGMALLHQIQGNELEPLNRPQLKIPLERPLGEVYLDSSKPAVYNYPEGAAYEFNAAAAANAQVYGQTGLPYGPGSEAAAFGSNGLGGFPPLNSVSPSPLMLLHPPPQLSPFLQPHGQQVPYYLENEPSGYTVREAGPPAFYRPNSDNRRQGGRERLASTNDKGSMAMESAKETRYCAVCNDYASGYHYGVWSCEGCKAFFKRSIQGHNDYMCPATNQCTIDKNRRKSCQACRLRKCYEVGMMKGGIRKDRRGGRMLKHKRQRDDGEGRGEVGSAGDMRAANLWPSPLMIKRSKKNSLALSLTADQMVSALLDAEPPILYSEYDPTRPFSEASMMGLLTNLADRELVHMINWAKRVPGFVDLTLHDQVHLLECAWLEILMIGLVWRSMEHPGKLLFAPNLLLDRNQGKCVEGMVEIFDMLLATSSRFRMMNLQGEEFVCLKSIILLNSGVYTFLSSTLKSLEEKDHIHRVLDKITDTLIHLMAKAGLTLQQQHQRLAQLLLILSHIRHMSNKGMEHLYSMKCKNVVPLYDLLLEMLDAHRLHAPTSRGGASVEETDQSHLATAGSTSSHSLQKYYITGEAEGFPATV

Syrian golden hamster [2] = assay: Increase in HDL level in high fat and high cholesterol diet fed Syrian golden hamster at 30 mg/kg, po qd for 14 days; format: functional, Mesocricetus auratus
In short: (§1)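 Groups of Syrian golden hamsters (n = 6) kept on a high fat, high cholesterol diet for 14 days, dosed orally at 30 mg/kg once daily. Plasma HDL and LDL compared against untreated HFHC controls; mean with standard errors.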

Syrian golden hamster [3] = assay: Reduction in LDL level in high fat and high cholesterol diet fed Syrian golden hamster at 30 mg/kg, po qd for 14 days; format: functional; conditions: Mesocricetus auratus, 336 h; in short: as §1
[4] = target: T2, Glucocorticoid receptor (Homo sapiens) (UniProt P04150); assay: Displacement of [3H]-dexamethasone from human glucocorticoid receptor expressed in HEK293 cells at 10 uM by scintillation counting based radioligand competition binding assay; format: cell-based
T2 sequence (whole entry): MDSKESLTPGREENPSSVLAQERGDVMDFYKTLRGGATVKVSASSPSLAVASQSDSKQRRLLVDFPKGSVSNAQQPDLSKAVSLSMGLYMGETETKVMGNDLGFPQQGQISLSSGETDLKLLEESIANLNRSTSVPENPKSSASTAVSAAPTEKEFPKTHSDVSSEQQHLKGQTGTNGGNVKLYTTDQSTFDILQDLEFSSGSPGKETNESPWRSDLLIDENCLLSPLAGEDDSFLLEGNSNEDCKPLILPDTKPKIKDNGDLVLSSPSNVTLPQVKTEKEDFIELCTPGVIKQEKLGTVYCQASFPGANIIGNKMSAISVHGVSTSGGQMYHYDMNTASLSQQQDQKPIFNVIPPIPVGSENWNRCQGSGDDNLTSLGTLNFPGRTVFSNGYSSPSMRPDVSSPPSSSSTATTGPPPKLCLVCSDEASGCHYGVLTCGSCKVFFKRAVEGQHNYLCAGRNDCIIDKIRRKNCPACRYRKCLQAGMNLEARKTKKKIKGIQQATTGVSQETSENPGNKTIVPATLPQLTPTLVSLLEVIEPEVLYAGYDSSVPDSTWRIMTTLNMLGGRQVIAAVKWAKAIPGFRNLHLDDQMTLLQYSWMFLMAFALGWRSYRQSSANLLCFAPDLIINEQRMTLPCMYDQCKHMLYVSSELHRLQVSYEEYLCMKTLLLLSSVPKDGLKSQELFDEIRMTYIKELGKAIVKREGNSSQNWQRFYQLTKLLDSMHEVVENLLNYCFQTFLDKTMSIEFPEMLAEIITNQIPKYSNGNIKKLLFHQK
In short: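 Competition binding with 0.3 nM [3H]-dexamethasone and 20 μg 293-GR lysate per well; nonspecific binding defined with 0.5 μM dexamethasone. Incubated overnight at 4 °C, free ligand removed with charcoal–dextran, then scintillation counting. Percent inhibition at 10 μM was calculated.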

[5] = target: T3, Mineralocorticoid receptor (Homo sapiens, UniProt P08235); assay: biochemical
T3 sequence (P08235 whole entry): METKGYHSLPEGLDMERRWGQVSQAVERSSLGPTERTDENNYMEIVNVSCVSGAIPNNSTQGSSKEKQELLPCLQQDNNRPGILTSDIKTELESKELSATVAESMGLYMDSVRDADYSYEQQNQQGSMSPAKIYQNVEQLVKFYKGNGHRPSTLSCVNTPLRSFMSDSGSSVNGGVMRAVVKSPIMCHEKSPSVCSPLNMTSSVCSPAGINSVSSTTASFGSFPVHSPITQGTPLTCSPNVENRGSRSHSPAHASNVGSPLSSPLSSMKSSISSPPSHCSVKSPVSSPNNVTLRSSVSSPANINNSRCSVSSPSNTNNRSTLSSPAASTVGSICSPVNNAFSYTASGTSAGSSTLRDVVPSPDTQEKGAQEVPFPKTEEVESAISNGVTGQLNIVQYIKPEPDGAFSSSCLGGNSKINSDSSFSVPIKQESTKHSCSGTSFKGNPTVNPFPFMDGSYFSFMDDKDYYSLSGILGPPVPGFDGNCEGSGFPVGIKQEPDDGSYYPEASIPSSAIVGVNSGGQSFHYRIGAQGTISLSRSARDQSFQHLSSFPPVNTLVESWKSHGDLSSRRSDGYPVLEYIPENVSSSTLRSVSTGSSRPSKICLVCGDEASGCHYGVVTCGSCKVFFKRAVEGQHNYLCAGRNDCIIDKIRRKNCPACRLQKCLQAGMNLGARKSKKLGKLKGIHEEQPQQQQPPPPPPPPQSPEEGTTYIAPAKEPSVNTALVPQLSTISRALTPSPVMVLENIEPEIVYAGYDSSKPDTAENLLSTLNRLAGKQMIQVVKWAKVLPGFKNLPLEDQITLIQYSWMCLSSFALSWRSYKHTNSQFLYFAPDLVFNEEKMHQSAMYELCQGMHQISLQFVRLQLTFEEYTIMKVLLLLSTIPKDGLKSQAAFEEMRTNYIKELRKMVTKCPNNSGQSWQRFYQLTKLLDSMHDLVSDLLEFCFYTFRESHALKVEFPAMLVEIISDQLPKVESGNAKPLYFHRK

Androgen receptor = target: T4, Androgen receptor (Homo sapiens, UniProt P10275); assay: biochemical
T4 sequence (P10275 whole entry): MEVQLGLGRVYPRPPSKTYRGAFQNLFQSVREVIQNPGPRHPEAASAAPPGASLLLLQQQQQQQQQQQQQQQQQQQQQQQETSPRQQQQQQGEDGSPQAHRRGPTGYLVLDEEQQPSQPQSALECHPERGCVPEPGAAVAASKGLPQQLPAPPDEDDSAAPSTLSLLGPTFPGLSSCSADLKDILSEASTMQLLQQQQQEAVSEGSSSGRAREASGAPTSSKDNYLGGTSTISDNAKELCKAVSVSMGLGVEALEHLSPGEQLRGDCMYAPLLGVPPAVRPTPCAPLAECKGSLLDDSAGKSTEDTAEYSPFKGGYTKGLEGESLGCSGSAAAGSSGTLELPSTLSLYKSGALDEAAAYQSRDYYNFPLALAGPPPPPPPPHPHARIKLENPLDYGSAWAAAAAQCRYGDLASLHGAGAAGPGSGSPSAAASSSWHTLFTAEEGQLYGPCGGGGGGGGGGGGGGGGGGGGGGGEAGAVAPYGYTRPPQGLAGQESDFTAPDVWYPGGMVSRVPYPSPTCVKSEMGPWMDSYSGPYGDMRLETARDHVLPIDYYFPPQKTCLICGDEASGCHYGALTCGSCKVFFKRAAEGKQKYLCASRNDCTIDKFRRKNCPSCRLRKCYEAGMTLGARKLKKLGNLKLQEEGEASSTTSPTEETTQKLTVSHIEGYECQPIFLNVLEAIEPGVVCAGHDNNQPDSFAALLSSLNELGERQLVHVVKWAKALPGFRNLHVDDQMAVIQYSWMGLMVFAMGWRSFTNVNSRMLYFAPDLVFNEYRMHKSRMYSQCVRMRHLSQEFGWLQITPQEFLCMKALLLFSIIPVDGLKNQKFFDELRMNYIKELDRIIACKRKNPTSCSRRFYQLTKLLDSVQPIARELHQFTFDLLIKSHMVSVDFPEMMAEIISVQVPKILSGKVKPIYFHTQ

Compound | Activity [1] | Activity [4] | Ki [5] [µM] | Ki (Androgen receptor) [µM] | Activity (Syrian golden hamster [2]) [%] | inhibition in vivo at 30 mg/kg (Syrian golden hamster [3]) [%]
CC#C[C@]1(O)CC[C@H]2[C@@H]3CCC4=CC(=O)CCC4=C3[C@@H](c3ccc(N(C)C)cc3)C[C@@]21C [MIFEPRISTONE] | inactive | – | – | – | 35 | 43
Cc1[nH]c2ccccc2c1-c1ccccc1 | inactive | inactive | – | – | – | –
COc1cc(F)ccc1-c1c(CN(C)Cc2ccccc2)[nH]c2c([N+](=O)[O-])cc(C(C)C)cc12 | inactive | inactive | – | – | – | –

The next lines start with results.

Activity [1] | Activity [4] | Ki [5] [µM] | Ki (Androgen receptor) [µM] | Compound | Activity (Syrian golden hamster [2]) [%] | inhibition in vivo at 30 mg/kg (Syrian golden hamster [3]) [%]
inactive | – | 6.53 | 6.12 | COc1ccc(F)cc1-c1c[nH]c2c(NC(C)=O)cccc12 | – | –
inactive | – | – | – | COc1ccc(-c2c[nH]c3c(NS(C)(=O)=O)cccc23)cc1F | – | –
